# Measurements published in PubChem BioAssay.
# Activity calls are given as the source filed them.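 How the source made its calls, unless noted: active means viability loss from added drug above about 55%, and viability with drug at most 40%, in both replicates (limit read from the data, passing the limit was not always enough); inconclusive means both conditions met in only one replicate; inactive means neither replicate meets both conditions.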
# Key:
# [1] = HUVEC growth inhibition – cell-based, human, primary screen (AID 575;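 active means viability at or below 30% in both replicate assays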;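 further: 100% = median of untreated cell wells with 0.1% DMSO on each plate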); settings: HUVEC proliferation, CellTiter-Glo luminescence, 72 h; at 10 µM; stronger effect = lower value
# In short: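 Material: primary human umbilical vein endothelial cells / Schedule: 72 h exposure, 37 °C, 5% CO2, 30 min RT equilibration / Signal: ATP-based CellTiter-Glo luminescent read / Read-out basis: percent of median DMSO-control luminescence / Control set: 32 DMSO-only cell-control wells (high), 32 MePR drug-control wells (low) per plate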
# [2] = H69AR cell proliferation blockers – human, duplicate replicates, primary screen (AID 580;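 active means viability at or under a set limit in both replicates, limit being median viability minus 3 SD, cut at about 48% in these data, passing the limit was not always enough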;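 further: 100% = mean luminescence of untreated wells and 0% = no signal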); settings: H69AR lung tumor cells viability, ATP luminescence, 72 h; at 10 µM; stronger effect = lower value
# [3] = MRP1 drug-resistance reversers in H69AR cells – cell-based, doxorubicin co-treatment, pilot screen (AID 601); settings: CellTiter-Glo, 72 h, at 10 µM; for differential viability (reversal): stronger effect = higher value
# [4] = yeast transport mutant growth inhibition pilot in 384-well plates, post-Golgi transport modulator project (AID 636; in the data active means inhibition above about 31%); settings: absorbance 615 nm, about 18 h, stronger effect = higher value
# [5] = growth suppression of yeast trafficking mutant, preliminary HTS, modulators of trafficking downstream of Golgi apparatus project, 1536-format plate, OD 615 nm (AID 637; in the data active means inhibition above about 30%); settings: yeast transport mutant growth, absorbance 615 nm, 18 h; stronger effect = higher value
# [6] = reduced viability of SK-BR-3 breast cancer cells – cell-based, 24 h, human, pilot screen (AID 572;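 active means viability at or below 10% of carrier control in both of two separate runs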;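 further: compound exposure lasted between 18 and 24 h rather than exactly 24 h; 100% = carrier-treated control wells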); settings: SK-BR-3 viability, CellTiter-Glo luminescence, at 10 µM, stronger effect = lower value
# [7] = H69AR cells + 2 uM doxorubicin, measured here: viability with 2 uM doxorubicin, stronger effect = lower value
# [8] = H69AR cells, compound alone cytotoxicity
Structure (SMILES),viability [1],viability [2],differential viability (reversal) ([3]; H69AR cells + 2 uM doxorubicin),"viability [3, 7]","viability [3, 8]",inhibition [4],inhibition [5],viability [6]
Cc1nc(C)c(C(=O)OCC(=O)N2CCN(c3ccccc3)CC2)s1,108% (inactive),95.8% (inactive),7.64% (inactive),88.1%,95.8%,-4.55% (inactive),4.29% (inactive),–
Nc1nc(SCCOc2ccccc2)n[nH]1,94.1% (inactive),97% (inactive),6.12% (inactive),90.8%,97%,-5.19% (inactive),-5.24% (inactive),–
COc1ccc(Cl)cc1N1CCN(CCNC(=O)Nc2ccccc2C)CC1,–,–,-22.7% (inactive),71.4%,48.7%,-4.93% (inactive),4.91% (inactive),85% (inactive)
CCS(=O)(=O)N1CCC(C(=O)NCc2cccs2)CC1,87.2% (inactive),99.3% (inactive),9.73% (inactive),89.6%,99.3%,-1.04% (inactive),-3.02% (inactive),–
CN1CCCc2cc(C#N)c(=O)[nH]c21,99.7% (inactive),107% (inactive),8.18% (inactive),99.3%,107%,-5.71% (inactive),-2.38% (inactive),–
Cc1cc(N2C(=O)C(=O)/C(=C(/O)c3ccc(F)cc3)C2c2ccc(F)cc2)no1 (stereo not drawn),78.3% (inactive),91.3% (inactive),3.5% (inactive),87.8%,91.3%,-5.47% (inactive),5.08% (inactive),–
CNCCCN1c2ccccc2CCc2ccccc21,82.1% (inactive),90.4% (inactive),14.6% (inactive),75.8%,90.4%,–,–,–
CCC(=O)Oc1ccc(/C(CC)=C(\CC)c2ccc(OC(=O)CC)cc2)cc1,–,–,-40.5% (inactive),49.2%,8.75%,-0.39% (inactive),-4.67% (inactive),131% (inactive)
O=C(Nc1nnc(C2CCCCC2)s1)c1cccs1,102% (inactive),93.2% (inactive),10.4% (inactive),82.9%,93.2%,0% (inactive),-3.81% (inactive),–
COc1ccc(C2C3=C(OC(C)=O)c4ccccc4C3=Nc3c2c(=O)n(C)c(=O)n3C)cc1 (stereo not drawn),65.4% (inactive),74.1% (inactive),0.425% (inactive),73.7%,74.1%,-4% (inactive),0.79% (inactive),–
Fc1c(F)c(F)c(CSc2nc3ccccc3[nH]2)c(F)c1F,105% (inactive),95.8% (inactive),11.8% (inactive),84%,95.8%,0.65% (inactive),3.02% (inactive),–
Cc1nn(Cc2ccccc2)c(C)c1NC(=O)CCC(=O)O,110% (inactive),89.4% (inactive),-8.23% (inactive),97.7%,89.4%,3.42% (inactive),-1.75% (inactive),–
Clc1ccc(OCc2nnc(SCCN3CCCCC3)n2Cc2ccco2)cc1,–,–,-4.72% (inactive),43.3%,38.6%,-7.33% (inactive),-1.82% (inactive),90% (inactive)
CCCC(=O)Nc1ccc(NC(=O)c2cccs2)cn1,95.9% (inactive),87.8% (inactive),5.45% (inactive),82.3%,87.8%,-2.99% (inactive),-2.86% (inactive),–
CCCC(CCC)n1[nH]c(=O)c2c(C)cc(C)nc21,108% (inactive),104% (inactive),1.53% (inactive),103%,104%,0.26% (inactive),-3.17% (inactive),–
COc1ccccc1N1CCN(Cc2nc(N)nc(Nc3ccc(C)c(Cl)c3)n2)CC1,–,–,-26.3% (inactive),65.1%,38.8%,-1.3% (inactive),-3.28% (inactive),104% (inactive)
c1ccc(OCCOc2ncnc3sccc23)cc1,100% (inactive),98.7% (inactive),7% (inactive),91.7%,98.7%,-0.26% (inactive),-1.75% (inactive),–
COc1ccc(C2C(C#N)=C(N)Oc3cc4c(cc32)OCO4)cc1 (stereo not drawn),53.4% (inactive),32.8% (active),-49.4% (inactive),82.2%,32.8%,-5.07% (inactive),-1.11% (inactive),–
O=C(Nc1ccc(N2CCCC2=O)cc1)c1cccc(F)c1,109% (inactive),99.9% (inactive),21.6% (inactive),78.2%,99.9%,-4.61% (inactive),0.95% (inactive),–
CC(=O)NC1=NC(=O)/C(=C/N2CCCCC2)S1,99.5% (inactive),95.9% (inactive),5.1% (inactive),90.8%,95.9%,-1.97% (inactive),-2.22% (inactive),–
CCCCNC(=O)c1cc(-c2ccc(F)cc2)on1,74.1% (inactive),81.2% (inactive),21.9% (inactive),59.2%,81.2%,-2.5% (inactive),-1.11% (inactive),–

Structure (SMILES),viability [1],viability [2],differential viability (reversal) ([3]; H69AR cells + 2 uM doxorubicin),"viability [3, 7]","viability [3, 8]",inhibition [4],inhibition [5],viability [6]
CCCc1ccc(C(C)NC(=O)c2cnccn2)cc1 (stereo not drawn),87.3% (inactive),100% (inactive),16.6% (inactive),83.5%,100%,-5.26% (inactive),2.06% (inactive),–
CCCS(=O)(=O)N1CCC(C(=O)NCCN2CCCC2)CC1,96.5% (inactive),94.9% (inactive),8.3% (inactive),86.6%,94.9%,-3.2% (inactive),2.86% (inactive),–
CC1CCN(CCC(=O)Nc2ccc(Br)cc2)CC1,88.6% (inactive),89.2% (inactive),8.88% (inactive),80.4%,89.2%,-4.47% (inactive),0.32% (inactive),–
N#CCCn1cnc2ccccc21,108% (inactive),104% (inactive),3.56% (inactive),100%,104%,0.52% (inactive),-3.97% (inactive),–
O=C(C1CC2CCC1C2)N1CCN(Cc2ccc3c(c2)OCO3)CC1 (stereo not drawn),103% (inactive),99.2% (inactive),13.9% (inactive),85.3%,99.2%,-4.68% (inactive),3.33% (inactive),–
Cc1cc(NC(=O)COc2ncnc3sc(C)c(C)c23)no1,97.6% (inactive),89.8% (inactive),3.08% (inactive),86.7%,89.8%,-3.77% (inactive),5.56% (inactive),–
Cn1c(=O)c(=O)n(C)c2cc(S(=O)(=O)N3CCCCC3)ccc21,111% (inactive),100% (inactive),16.1% (inactive),84.3%,100%,-3.07% (inactive),0.16% (inactive),–
COc1cccc(C(=O)CSc2nnc(COc3cccc4cccnc34)o2)c1,90.3% (inactive),81% (inactive),-2.74% (inactive),83.7%,81%,4.87% (inactive),-7.94% (inactive),–
Cc1cccc2c1nc(-c1ccccc1)n1cnnc21,92.3% (inactive),86.7% (inactive),-8.59% (inactive),95.3%,86.7%,1.2% (inactive),-6.19% (inactive),–
c1ccc(Cn2nnnc2C(c2ccccn2)N2CCOCC2)cc1 (stereo not drawn),107% (inactive),94.3% (inactive),-2.14% (inactive),96.5%,94.3%,-3.25% (inactive),-6.51% (inactive),–
O=C(CSc1nc2ccc(Cl)cc2[nH]1)NCc1ccco1,74.2% (inactive),65.4% (inactive),-4.26% (inactive),69.6%,65.4%,0.65% (inactive),13.3% (inactive),–
O=C(CN1CCN(c2ncc(C(F)(F)F)cc2Cl)CC1)Nc1ccc2c(c1)OCO2,85.7% (inactive),93.2% (inactive),0.28% (inactive),92.9%,93.2%,0.65% (inactive),-4.29% (inactive),–
COc1ccc(C(=O)Nc2ccccc2C(=O)NCCN2CCOCC2)cc1,107% (inactive),95.8% (inactive),2.99% (inactive),92.8%,95.8%,0% (inactive),-4.13% (inactive),–
COC(=O)c1ccc(CSc2nc3ccccc3c(=O)n2Cc2ccco2)o1,81.2% (inactive),84.4% (inactive),-7.85% (inactive),92.3%,84.4%,-4.94% (inactive),-1.11% (inactive),–
CC(=O)C1=C(C)NC(=O)NC1c1cccc(O)c1 (stereo not drawn),99.8% (inactive),94.4% (inactive),8.07% (inactive),86.3%,94.4%,-2.93% (inactive),0.16% (inactive),–
O=C(O)c1ccccc1S,84.4% (inactive),74.7% (inactive),6.9% (inactive),67.8%,74.7%,-2.34% (inactive),3.5% (inactive),–
CC(=O)Nc1cccc(NC(=O)CSc2nnnn2C)c1,115% (inactive),106% (inactive),10.2% (inactive),95.9%,106%,-5.39% (inactive),0.95% (inactive),–
CC(=O)Nc1ccc(NC(=O)c2ccccc2N(C)S(C)(=O)=O)cc1,101% (inactive),94.9% (inactive),3.22% (inactive),91.7%,94.9%,-6.71% (inactive),-0.79% (inactive),–
CCOC(=O)c1ccc(NC(=O)N2CCN(CCc3ccccc3)CC2)cc1,91.7% (inactive),101% (inactive),10.2% (inactive),90.4%,101%,-2.11% (inactive),-0.32% (inactive),–
COC(=O)COc1ccc(C(=O)OC)cc1,92.8% (inactive),108% (inactive),10.4% (inactive),97.4%,108%,-1.84% (inactive),-2.38% (inactive),–
CCCCc1cc(=O)oc2c(CN3CCCC3)c(O)c(Cl)cc12,98.2% (inactive),96.6% (inactive),3.32% (inactive),93.3%,96.6%,-3.16% (inactive),3.33% (inactive),–
